The RNAGym collection of RNA variant scans (doi:10.1126/science.aae0568)
Fewer inactive variants are shown than the library holds.

B1: tRNA (parent)
chain: GUUCCGUUGGCGUAAUGGUAACGCGUCUCCCUCCUAAGGAGAAGACUGCGGGUUCGAGUCCCGUACGGAACG

Variants of: B1
Experiment: yeast fitness relative to wild type (ratio to wild type); higher = fitter; tRNA-Arg(CCU), competitive growth, 37 C, YPD
In short: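 Changes in genotype frequencies gave Darwinian fitness relative to wild type. Frequencies were read by 100-nucleotide paired-end sequencing of gene amplicons before and after pooled Saccharomyces cerevisiae strains, carrying tRNA-Arg(CCU) gene variants at the native locus, were competed in YPD at 37°C for 24 hours in six replicates. A genotype was kept only with ≥ 100 starting reads, and estimates < 0.5 were set to 0.5.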

Compared with G9A U26A G56A G67A, G9A U19C C66U is higher in yeast fitness: ≤ 0.5 for the first, 0.742 for the second.

G10A A37C A57C and G9C G39C G41A A43U cannot be ordered by yeast fitness: ≤ 0.5 for the first, ≤ 0.5 for the second.

First: G9C C31A
Second: G9C C30A C46A G48C A70C
The yeast fitness of the first is higher: 0.685 for the first, ≤ 0.5 for the second.

Compared with G9C G48A, G9C A15U C24U U53G C62G is lower in yeast fitness: 0.705 for the first, ≤ 0.5 for the second.

Going from G9C A36U C60G G63C to G9A U16G A42C, the yeast fitness rises from ≤ 0.5 to 0.955.

Going from G9A U16C G41A G58A to G10A A20C C29G, the yeast fitness rises from ≤ 0.5 to 0.597.

G10A A20C C27G A40G and G9A U26C A36U G39A cannot be ordered by yeast fitness: ≤ 0.5 for the first, ≤ 0.5 for the second.

Compared with G9C G38C, G9A U32G is higher in yeast fitness: 0.546 for the first, 0.616 for the second.

G9C U13G G38C A45G C62G and G10A A21U A42G cannot be ordered by yeast fitness: ≤ 0.5 for the first, ≤ 0.5 for the second.

G9C U16G U32C A37C and G9C C61G G63C cannot be ordered by yeast fitness: ≤ 0.5 for the first, ≤ 0.5 for the second.

G9C U35A A43U and G10A A20U C27U U35C G48C C60A cannot be ordered by yeast fitness: ≤ 0.5 for the first, ≤ 0.5 for the second.

First: G9C U16G C29A
Second: G9C C24U U26G C61G
The yeast fitness of the first is lower: ≤ 0.5 for the first, 0.504 for the second.

G9C C27A C30U C33G and G9C A14C G44C U47C A57C cannot be ordered by yeast fitness: ≤ 0.5 for the first, ≤ 0.5 for the second.

Compared with G9C C27U U53A, G10A is higher in yeast fitness: 0.548 for the first, 0.705 for the second.

Going from G9C C11A A15U C24G C33G G38C A43G C61G to G9C A45G, the yeast fitness rises from ≤ 0.5 to 0.78.

G9A U28C G44A G68C and G9C C22G C61A G63A cannot be ordered by yeast fitness: ≤ 0.5 for the first, ≤ 0.5 for the second.

G9C C24G C30U and G9C U28A C46U C60A A70C cannot be ordered by yeast fitness: ≤ 0.5 for the first, ≤ 0.5 for the second.

Going from G10A A14U A43C A69C to G9C U19G, the yeast fitness rises from ≤ 0.5 to 0.502.

Going from G9A U26C C49U to G9C A21G C60A, the yeast fitness falls from 0.685 to ≤ 0.5.

First: G9C G41C
Second: G9U A37U G50C C66U
The yeast fitness of the first is higher: 0.575 for the first, ≤ 0.5 for the second.

First: G9C C62U
Second: G9C G23A G50A
The yeast fitness of the first is higher: 0.814 for the first, ≤ 0.5 for the second.

First: G9C C27G G52C
Second: G9C C11G A20U C31U G38C
The yeast fitness of the first is higher: 0.595 for the first, ≤ 0.5 for the second.

G9C C61U C66G and G9C G18C C49G G63A A65U cannot be ordered by yeast fitness: ≤ 0.5 for the first, ≤ 0.5 for the second.

Going from G9C C66G to G9C C46U A65U A69U, the yeast fitness falls from 0.547 to ≤ 0.5.

Compared with G10A A20U U35C G48C, G9C C29A C34U is lower in yeast fitness: 0.723 for the first, ≤ 0.5 for the second.

Compared with G10A A42C A43C, G9U U16A A36C A37G G56C is lower in yeast fitness: 0.612 for the first, ≤ 0.5 for the second.

G9C A15G A21G C49G C60A and G9C A14G U16G G23A C33A G44A C66U cannot be ordered by yeast fitness: ≤ 0.5 for the first, ≤ 0.5 for the second.

Compared with G9C C11G G12C U28C C61U, G9C A43U C49A is lower in yeast fitness: 0.747 for the first, ≤ 0.5 for the second.

First: G9U G23C A45U G51C
Second: G10A A37U G67C
The yeast fitness of the first is lower: ≤ 0.5 for the first, 0.587 for the second.

G9C G23A A40C G41A C55G and G9U C27U C29A A69U cannot be ordered by yeast fitness: ≤ 0.5 for the first, ≤ 0.5 for the second.

Going from G9A U28A A45G to G9C C33A A70C, the yeast fitness rises from 0.645 to 0.826.

Compared with G9C G38A A65G, G9C C49U A57G is higher in yeast fitness: 0.519 for the first, 0.615 for the second.

First: G10A A21C C24A
Second: G9C U26C
The yeast fitness of the first is lower: ≤ 0.5 for the first, 0.612 for the second.

First: G9C U26G
Second: G9C A37U
The yeast fitness of the first is higher: 0.684 for the first, 0.663 for the second.

First: G9C C30G A36U C46A
Second: G9C A37U G52A
The yeast fitness of the first is higher: 0.532 for the first, ≤ 0.5 for the second.

Going from G9A U47A A69U to G9C U19C A40U A57U, the yeast fitness falls from 0.676 to ≤ 0.5.

First: G10A A36G C60G
Second: G9C G18C G44A
The yeast fitness of the first is lower: ≤ 0.5 for the first, 0.526 for the second.

Going from G9C C30U A69U to G9C G68C, the yeast fitness rises from ≤ 0.5 to 0.777.

Going from G9C C24A C62G to G9C G23A A36C, the yeast fitness rises from ≤ 0.5 to 0.777.

G9C A21C C29U and G9C G17A C66U cannot be ordered by yeast fitness: ≤ 0.5 for the first, ≤ 0.5 for the second.

G9C C22G C62U C66A and G9U U16G C66A cannot be ordered by yeast fitness: ≤ 0.5 for the first, ≤ 0.5 for the second.

Going from G9C A15U U28G C55G A69U to G9C C27G C46U, the yeast fitness falls from 0.599 to 0.582.

G9C G63A C66U and G9C C30A U35C cannot be ordered by yeast fitness: ≤ 0.5 for the first, ≤ 0.5 for the second.

G9C G12A C29A G38A and G9C C27U C33G A37G C66U cannot be ordered by yeast fitness: ≤ 0.5 for the first, ≤ 0.5 for the second.

G10A A21U C31A G39C C62G G68A and G9C U16G A70U cannot be ordered by yeast fitness: ≤ 0.5 for the first, ≤ 0.5 for the second.

Going from G10A A21U U53A C66U to G9C C49U A65U, the yeast fitness rises from ≤ 0.5 to 0.52.

Compared with G9C U13A G41A C62U, G9C G44C C61U is higher in yeast fitness: ≤ 0.5 for the first, 0.584 for the second.

G9C A42U C62G and G10A A21G U28C cannot be ordered by yeast fitness: ≤ 0.5 for the first, ≤ 0.5 for the second.

First: G9C U32C A36G G52A
Second: G9C C49A
The yeast fitness of the first is lower: ≤ 0.5 for the first, 0.596 for the second.

First: G9C A14C U16C C27U C29A C33G C66A
Second: G9C G17C C27G U35A C49A
The yeast fitness of the first is higher: 0.577 for the first, ≤ 0.5 for the second.

Going from G10A A57C U59C to G9A U59A, the yeast fitness rises from ≤ 0.5 to 0.936.

First: G9A U26G A57U
Second: G9U G50A
The yeast fitness of the first is lower: 0.631 for the first, 0.663 for the second.

G9C U28A A40C U47C G52A and G9A U19A U26A C34U cannot be ordered by yeast fitness: ≤ 0.5 for the first, ≤ 0.5 for the second.

Going from G9C U28A G50C U59A to G9C A14U G48C A69U, the yeast fitness falls from 0.685 to ≤ 0.5.

Compared with G9C U16A C24U C30U, G9C A36U A45C G52A is lower in yeast fitness: 0.533 for the first, ≤ 0.5 for the second.

G9C C27U G52C and G9C A57G U59A cannot be ordered by yeast fitness: ≤ 0.5 for the first, ≤ 0.5 for the second.

G9C U28C C30G C49G and G9C A21U U54A A70G cannot be ordered by yeast fitness: ≤ 0.5 for the first, ≤ 0.5 for the second.

G10A A20C G38A G41A and G9C A43G G68A cannot be ordered by yeast fitness: ≤ 0.5 for the first, ≤ 0.5 for the second.

Compared with G10A A15U A36U A70C, G9A U47C is higher in yeast fitness: ≤ 0.5 for the first, 0.909 for the second.

Compared with G9A U47G, G9C C11U C24G C31U C34U C49U A69C is lower in yeast fitness: 0.626 for the first, ≤ 0.5 for the second.

Going from G9A U19G A37C A43U C46G to G10A A36U G38A A65C, the yeast fitness falls from 0.581 to ≤ 0.5.

Compared with G9C A20C G67C, G9C U13G U28C G41C A43C A45U C49G U53G A69C is higher in yeast fitness: 0.537 for the first, 0.611 for the second.

Compared with G9C U28C G44C U54C, G10A A14U A21C C29U C60A is higher in yeast fitness: ≤ 0.5 for the first, 0.647 for the second.

Compared with G9C C33U A40G U54G C62G, G10A A21G C22U is higher in yeast fitness: ≤ 0.5 for the first, 0.606 for the second.

Going from G9C G12A A21C U26A G39C to G9A U19G C31G, the yeast fitness falls from 0.632 to ≤ 0.5.

G9C C11A A15U C24G C33G G38C A43G C60U G63A and G9C A20G A42U G44C G50C cannot be ordered by yeast fitness: ≤ 0.5 for the first, ≤ 0.5 for the second.

First: G9C C55A A69C
Second: G9C U28C G44C
The yeast fitness of the first is lower: ≤ 0.5 for the first, 0.619 for the second.

Going from G9C C30G C46U to G9C U13C A20G C31G A57G, the yeast fitness falls from 0.564 to ≤ 0.5.

First: G9C U19C C31A C55U
Second: G9C G12A G48C C62A
The yeast fitness of the first is higher: 0.641 for the first, ≤ 0.5 for the second.

Going from G9C U13C C55U A57C to G10A A45G C46G U54G A70C, the yeast fitness rises from ≤ 0.5 to 0.532.

G9A U47C G48C U59A C66A A69C and G9C C31A C49G C55G A70C cannot be ordered by yeast fitness: ≤ 0.5 for the first, ≤ 0.5 for the second.

First: G9C C31G A69G
Second: G9C C46A
The yeast fitness of the first is lower: ≤ 0.5 for the first, 0.893 for the second.

Going from G9A U54A to G10A A42G A70C, the yeast fitness falls from 0.696 to ≤ 0.5.

G9C A20C C27U G39A G56A G58C and G10A A36U A43G C66A cannot be ordered by yeast fitness: ≤ 0.5 for the first, ≤ 0.5 for the second.

First: G9C A14G A57U C60A C61G
Second: G9C C11G C24U C31U U59A A70C
The yeast fitness of the first is lower: ≤ 0.5 for the first, 0.563 for the second.

G9C G10C A69G A70G and G9A U28C G38A G44A G51C G58C cannot be ordered by yeast fitness: ≤ 0.5 for the first, ≤ 0.5 for the second.

Compared with G9C A40U C66U, G9C C30U A37G C55G is lower in yeast fitness: 0.622 for the first, ≤ 0.5 for the second.

Compared with G9C C11A A40C, G10A A20U U35C G48C C60A A69C is lower in yeast fitness: 0.671 for the first, ≤ 0.5 for the second.

G9C G23C C29U A36C C49G and G9C U13A G25A A40C A57C C61U G67A cannot be ordered by yeast fitness: ≤ 0.5 for the first, ≤ 0.5 for the second.

G9C C34U A43U C55A A57C and G9C C30U G48C cannot be ordered by yeast fitness: ≤ 0.5 for the first, ≤ 0.5 for the second.

G9C C29U C30A C46G and G9C U16C G51C cannot be ordered by yeast fitness: ≤ 0.5 for the first, ≤ 0.5 for the second.

G9C C46G C61G A65C and G9C A14G A45G cannot be ordered by yeast fitness: ≤ 0.5 for the first, ≤ 0.5 for the second.

First: G10A A14G A36G
Second: G9C G23C
The yeast fitness of the first is lower: ≤ 0.5 for the first, 0.573 for the second.

Work on G9A U32C C33G A37G G52A C55U A65U yielded a yeast fitness of 0.583.
